# Most compounds without a hit are left out; they make up all but 1.8% or so of the library.
# APOBEC3G inh – blocks human APOBEC3G single-stranded DNA deamination; Q9HC16; recombinant A3G, ssDNA deamination FAM/TAMRA fluorescence; inhibition, % at 20 µM; 330,000 tested, 0.28% active;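 active = inhibition of at least 40% at 20 µM, with no more than 30% in the related APOBEC3A deaminase screen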;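 also: plate controls were DMSO wells with A3G for no effect and wells lacking A3G enzyme for full effect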
# Target sequence (Q9HC16 whole entry, looked up): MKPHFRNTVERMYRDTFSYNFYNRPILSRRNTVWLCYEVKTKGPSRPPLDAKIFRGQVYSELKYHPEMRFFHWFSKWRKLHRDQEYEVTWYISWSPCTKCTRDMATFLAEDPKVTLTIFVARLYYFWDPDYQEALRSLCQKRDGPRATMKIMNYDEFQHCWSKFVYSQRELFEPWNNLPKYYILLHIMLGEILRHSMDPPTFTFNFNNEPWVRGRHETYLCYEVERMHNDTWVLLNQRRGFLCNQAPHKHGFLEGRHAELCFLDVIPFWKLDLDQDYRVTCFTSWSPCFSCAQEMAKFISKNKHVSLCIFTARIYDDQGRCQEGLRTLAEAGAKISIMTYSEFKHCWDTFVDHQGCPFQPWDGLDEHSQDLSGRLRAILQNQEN
# A3A deaminase – blocks human APOBEC3A ssDNA deamination. recombinant A3A, FAM/TAMRA ssDNA deamination fluorescence. inhibition, % at 20 µM. 330,000 tested, 0.41% active. P31941;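 active = at least 40% inhibition at 20 µM here, with at most 30% in a related deaminase screen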;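 also: plate controls were A3A with DMSO for no effect and wells lacking A3A enzyme for full effect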
# p-CIP stab down – compounds decreasing mouse p/CIP protein stability; Q05BA5; F442A p/CIP-EGFP cells, EGFP fluorescence, 16 h; decrease of EGFP signal, % at 10 µM; 290,000 tested, 0.01% active; AID 1984;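 active = EGFP signal decrease of at least 30% at 10 µM or well 3 SD below plate mean, unless failing retest; inactive = the rest, including hits failing retest or dose response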
# Tb MetRS inh – Trypanosoma brucei MetRS inhibition; purified T. brucei MetRS, ATP depletion, Kinase-Glo luminescence; inhibition, % at 11.9 µM; 360,000 tested, 0.4% active;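 active = inhibition above a per-plate cutoff of the control wells' mean inhibition plus 3 SD, cut at about 5.5% in these data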;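 also: 0% = DMSO wells median and 100% = median of wells with control inhibitor compound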
#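 System: purified T. brucei MetRS enzyme / Detection: Kinase-Glo luciferase luminescence reporting remaining unconsumed ATP / Medium: HEPES buffer with MgCl2, KCl, DTT, spermine, BSA, pyrophosphatase / Replication: singlicate, one well per compound / Evaluation: percent inhibition relative to median high and low control wells / Schedule: 2 h aminoacylation at 25 °C after 15 min preincubation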
# PHOSPHO1 block – PHOSPHO1 (human) inhibition | AID 1565 | inhibition, % at 13.3 µM | Q8TCT1 | 290,000 tested, 1.1% active | recombinant PHOSPHO1, absorbance phosphatase assay; in the data active = inhibition above about 60%
# Target sequence (Q8TCT1 whole entry, looked up): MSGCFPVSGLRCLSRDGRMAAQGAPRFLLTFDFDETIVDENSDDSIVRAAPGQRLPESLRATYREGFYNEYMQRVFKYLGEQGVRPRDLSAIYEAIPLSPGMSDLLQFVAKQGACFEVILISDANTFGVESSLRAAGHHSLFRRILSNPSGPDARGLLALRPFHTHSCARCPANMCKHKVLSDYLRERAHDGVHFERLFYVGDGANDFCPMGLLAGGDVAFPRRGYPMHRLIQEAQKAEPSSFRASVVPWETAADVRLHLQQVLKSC
# A3A conf – APOBEC3A (human) deaminase inhibition, confirmed; 1,400 tested, 63% active; recombinant A3A, ssDNA deaminase UDG fluorescence assay; shares compounds with A3A deaminase; inhibition, % at 20 µM;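 active = inhibition reaching a set limit, 80% of the first screen's cutoff, at 20 µM in any replicate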;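 also: plate controls were DMSO wells with A3A for no effect and wells lacking A3A enzyme for full effect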
# UDG ctr A3A – counter-screen for APOBEC3A inhibitors: UDG; shares compounds with A3A deaminase; UDG counterscreen, FAM/TAMRA uracil oligo fluorescence; inhibition, % at 20 µM; 1,000 tested, under 10 active; AID 504714; call rule not given here
# Active calls of the source: *; nt = not tested or not shown.
SMILES,APOBEC3G inh,A3A deaminase,p-CIP stab down,Tb MetRS inh,PHOSPHO1 block,A3A conf,UDG ctr A3A
O=C(CNC(=O)c1ccccc1)N=Nc1c(O)[nH]c2ccc(Br)cc12,-0.8,-3.0,3.9,0.4,-5.0,nt,nt
Cc1ccsc1/C=N/NC(=O)Cn1cnc2ccccc21,1.7,3.0,-7.5,-0.2,-9.7,nt,nt
COc1cc(OC)cc(C(=O)OCC(=O)Nc2cccc(S(=O)(=O)NC3=NCCCCC3)c2)c1,-1.1,88.4*,nt,-0.3,nt,-4.1,2.1
C=CCC1(CC=C)CCCN1C(=O)c1cc(COc2cccc(OC)c2)on1,-5.5,-3.5,-34.7,0.0,12.1,nt,nt
COc1cc(Cl)c(C)cc1NC(=O)CSc1sc2c(O)cc(=O)[nH]c2c1C#N,26.4,69.4*,-10.3,0.5,15.1,18.2*,0.6
O=C1CN(C(=O)CSc2nc(-c3ccccc3)cs2)c2ccccc2N1,2.4,-0.4,-5.3,-0.5,11.8,nt,nt
O=C(NCCc1ccccc1)c1ccc2c(c1)OCCCO2,5.6,41.6*,-12.6,-0.6,30.5,51.0*,1.7
CCN(CC)C(=O)CSc1nc2ncc(Br)cc2[nH]1,-2.9,2.3,-3.2,2.4,31.2,nt,nt
Cc1ccccc1N(CC(=O)Nc1ccc(F)cc1)S(C)(=O)=O,-2.8,-0.7,-7.9,0.0,-17.8,nt,nt
CSc1ccccc1OCc1cc(C(=O)NC(C)Cn2cncn2)no1 (stereo not given),-2.3,-1.4,6.9,-0.5,9.4,nt,nt
CN1CCN(S(=O)(=O)c2cccc(C(=O)N3CCN(c4ccccc4F)CC3)c2)CC1,14.9,44.5*,nt,-0.3,nt,44.6*,-2.9
COc1ccccc1N1CCN(Cc2ccc(O)c3ncccc23)CC1,-4.2,0.9,-20.1,-1.1,39.7,nt,nt
O=C(Cc1ccc(S(=O)(=O)N2CCOCC2)s1)Nc1nc2c(s1)CCCC2,18.9,77.6*,-7.6,-0.7,93.6*,73.0*,0.8
CCC(C)c1ccccc1NC(=O)c1cccnc1 (stereo not given),-4.4,-2.1,5.4,0.4,31.0,nt,nt
C=CCNC(=O)c1ccc(Cn2c(=S)[nH]c3cc4c(cc3c2=O)OCO4)cc1,-3.1,-0.5,-10.8,0.7,-76.4,nt,nt
CC(CCc1ccccc1)NC(=O)COC(=O)CC1CC2CCC1C2 (stereo not given),-2.8,121.2*,2.0,0.0,-18.9,-6.0,-3.2
Cc1cccc(C)c1NC(=S)NC(=O)c1ccc(Br)o1,-4.0,0.1,-4.0,-0.2,33.5,nt,nt
CC[N+]1=CN(c2ccccc2)C(C)=CC1(C)C,24.0,60.8*,-7.0,-1.3,-5.8,28.0,nt
COc1ccccc1CNC(=O)C(=O)NCCC1CCCCN1S(=O)(=O)c1ccccc1 (stereo not given),-4.9,-0.9,nt,-0.3,nt,nt,nt
O=C(NCc1ccccc1)C1=C[C@@H](c2ccc(Br)cc2)C[C@@H](OCc2ccc(CO)cc2)O1,-6.8,-4.0,-4.2,-0.1,30.4,nt,nt
CSc1ncccc1C(=O)OCC(=O)c1ccc(C)s1,-10.5,0.9,nt,-0.2,nt,nt,nt
CCC(C)c1ccccc1NC(=O)c1cccc(-n2cnnn2)c1 (stereo not given),1.9,52.2*,nt,-0.2,nt,33.7*,-37.5
O=C(NC(Cc1ccccc1)c1nc2ccccc2[nH]1)C1CC(=O)N(c2ccc3c(c2)OCCO3)C1 (stereo not given),21.4,54.8*,-14.8,0.9,95.8*,4.1,nt
COc1ccc(OC)c(CCNC(=O)C(C)n2nc(C)c3c(C)n(-c4ccc(C)cc4)nc3c2=O)c1 (stereo not given),-6.7,-2.8,-37.8,-0.4,41.2,nt,nt
Cc1cc(/C=C2\SC(=O)N(C)C2=O)c(C)n1-c1ccc(S(N)(=O)=O)cc1,15.7,50.2*,15.4,-0.7,-16.3,63.2*,-0.8
SMILES,APOBEC3G inh,A3A deaminase,p-CIP stab down,Tb MetRS inh,PHOSPHO1 block,A3A conf,UDG ctr A3A
C[n+]1cc(C(=O)N2CCCCC2)ccc1/C=C/c1c[nH]c2ccccc12,14.1,75.1*,-76.0,0.2,20.8,72.6*,7.1
Cc1cccc(C)c1-n1nnnc1-c1nc2cc(Br)ccc2[nH]c1=O,nt,nt,nt,3.6,nt,nt,nt
c1ccc2[nH]c(SCc3cn4cccnc4n3)nc2c1,-11.6,30.3,-2.8,0.4,-26.9,nt,nt
COC(=O)/C=C1/S/C(=N/NC(=O)c2ccccc2C)NC1=O,-6.8,53.4*,-5.7,-0.3,19.7,1.9,-1.6
CN(C)c1cc[n+](CC(=O)Nc2ccc(OC(F)F)cc2)cc1,11.1,48.3*,3.5,-0.1,12.1,65.2*,-2.5
C[n+]1cccc(C2C(C#N)=C(N)Oc3c2ccc2ccccc32)c1 (stereo not given),15.3,41.0*,4.8,-0.1,-53.2,30.6*,-1.4
COc1ccc(NC(=O)CCC(=O)c2cc(C)sc2C)cc1,-1.8,-1.2,nt,-0.4,nt,nt,nt
Cc1c(NC(=O)c2cc(-n3cnnc3)ccc2Cl)cccc1-c1nc2ccccc2o1,24.8,46.3*,-3.9,-0.8,12.6,64.5*,-1.9
CCC[n+]1c(C)sc2c(OC)ccc(OC)c21,18.9,43.7*,-6.4,0.2,-6.8,19.5*,-0.8
CC1CCCCN1CCNC(=O)C1CCCN(S(=O)(=O)c2cccc3nsnc23)C1 (stereo not given),-3.8,-2.4,-10.7,0.2,31.5,nt,nt
OC[C@@H]1CN(Cc2ccc(F)cc2)C[C@H](n2cnc3c(NC4CC4)ncnc32)O1,nt,nt,nt,-0.2,nt,nt,nt
COc1ccccc1NS(=O)(=O)c1ccc(/C=C/C(=O)O)cc1,-1.2,-0.8,-1.5,0.4,20.1,nt,nt
COc1ccc(C(=O)CN(Cc2ccccc2)C2=NCCS2)cc1,10.3,1.3,-2.8,3.3,-7.1,nt,nt
C=CCC1(CC=C)CCCN1C(=O)c1cc(COc2cncc(Cl)c2)on1,-2.4,53.0*,-37.1,-0.3,65.8*,-9.6,4.4
O=S(=O)(c1cccc(-c2n[nH]c(=S)n2-c2ccccc2Cl)c1)N1CCOCC1,24.4,-6.0,nt,0.2,nt,nt,nt
O=C(N/N=C/c1c[nH]c2ccc(Br)cc12)C1CC1,-1.7,2.6,6.5,-1.1,-1.3,nt,nt
COc1ccc(-n2ncc3c(=O)n(CC(C)=O)cnc32)cc1,-3.4,42.8*,-5.9,-0.5,nt,-3.2,-1.7
CC(=O)Nc1nc2c(ccc3ccccc32)s1,9.3,48.9*,-3.0,0.2,nt,13.4,nt
NC(=O)c1ccc(=O)n(Cc2ccc(F)c(F)c2)c1,-2.1,-0.2,5.3,0.2,nt,nt,nt
C[N+]1(C)CCC(=C2c3ccccc3CC(=O)c3sccc32)CC1,27.6,52.2*,1.0,0.1,-108.6,53.2*,nt
CCCCc1cc(=O)oc2cc(C)cc(OCC(=O)N3C[C@H]4C[C@@H](C3)c3cccc(=O)n3C4)c12,-4.9,-1.7,11.9,-0.8,-38.8,nt,nt
CSC1=N/C(=C\c2ccccc2Cl)C(=O)N1N(C)C,4.7,4.4,1.9,-0.6,28.5,nt,nt

# High-throughput results deposited in PubChem by several laboratories.
